Screening results: PubChem BioAssay, several laboratories
Cl transport mod – KCC2 cotransporter modulators, thallium flux, primary screen, cell-based, HEK293 KCC2, FluoZin-2 fluorescence, MLSMR; Solute carrier family 12 member 5 (Homo sapiens), Q9H2X9; KCC2 cells, thallium flux FluoZin-2 fluorescence; B-score of Tl+ flux slope (higher = more flux/activation; lower = inhibition) at 10 µM; 190,000 compounds, 2.2% hits;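 active means thallium flux slope and its plate-corrected score both differing from the plate sample mean at a set confidence after two filtering rounds, in either direction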;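 further: slope of fluorescence scaled to starting intensity during 10 to 20 s after thallium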
DTT redox prof – compounds producing H2O2 with reducing agent – biochemical, NIH compound library profiling, artefact control for MLSCN library redox annotation, primary screen; 200,000 compounds, 0.03% hits; DTT-dependent redox cycling H2O2, phenol red/HRP absorbance; 100% = 100 µM peroxide control, 0% = buffer; activation, % at 10 µM; AID 878, 2007;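 active means activation of at least 50% relative to the plate's high and low controls in the primary single-dose screen; inactive means activation below 50%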;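 further: compound incubated with DTT at 0.8 mM final as the reducing agent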
bCat nuc transl – modulators of beta-catenin nuclear translocation, primary screen, imaging, HeLa cells, immunofluorescence, high-content; nuclear translocation activity, % at 5 µM; 190,000 compounds, 0.3% hits;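 active means nuclear translocation activity above 50% at 5 µM, with a well cell count of 50 or more; inconclusive means wells under 50 cells across six images, flagged as toxic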;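 further: per-cell ratio of nuclear to cytoplasmic median beta-catenin stain intensity; plate controls were DMSO negative control for no effect and GSK-3 inhibitor IX positive control for full effect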
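Test system: human HeLa cells, endogenous beta-catenin. Times: 24 h compound exposure, 37°C. Measured by: beta-catenin immunofluorescence imaging with DAPI.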
ROMK primary – ROMK potassium channel modulators, primary screen, cell-based, thallium flux, MLSMR library; ATP-sensitive inward rectifier potassium channel 1 (Homo sapiens), P48048; Tet-inducible ROMK, thallium flux fluorescence; actives lie on both sides; B-score at 10 µM; 130,000 compounds, 2% hits; AID 1918, 2009;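 active means signal ratio slope over the read window, or its plate-corrected B-score, at least 3 SD from the plate mean, either direction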;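 further: B-score of the F/F0 ratio slope over 7 to 12 s after thallium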
Target sequence (P48048 whole entry, looked up): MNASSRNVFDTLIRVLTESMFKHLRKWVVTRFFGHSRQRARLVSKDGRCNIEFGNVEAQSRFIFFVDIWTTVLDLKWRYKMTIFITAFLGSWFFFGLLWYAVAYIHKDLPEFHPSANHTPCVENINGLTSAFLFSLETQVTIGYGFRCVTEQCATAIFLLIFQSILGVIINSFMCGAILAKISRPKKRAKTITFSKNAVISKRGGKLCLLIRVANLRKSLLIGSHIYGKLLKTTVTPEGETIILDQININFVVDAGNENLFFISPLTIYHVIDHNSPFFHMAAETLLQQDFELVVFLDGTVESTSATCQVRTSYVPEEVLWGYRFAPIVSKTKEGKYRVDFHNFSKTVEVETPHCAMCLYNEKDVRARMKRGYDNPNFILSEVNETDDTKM
MT stabilizer – microtubule stabilizers in HeLa cells, primary screen, imaging, high-content imaging; HeLa tubulin immunostaining HCS, 24 h; share of cells brighter than vehicle mean+2SD; % tubulin-high responders, % at 10 µM; 200,000 compounds, 0.83% hits; AID 2205, 2009;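 active means plate Z-score above 3 for both tubulin-high and condensed-nucleus cell shares, with cell loss under 80%, at 10 µM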;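 further: anti alpha tubulin signal scored within the nucleus-defined area of each cell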
KCC2 sec1 – KCC2 modulators in sodium-free buffer, confirmation, cell-based, HEK293 KCC2, thallium flux, secondary assay; normalised thallium flux (F/F0 slope) at 10 µM; shares compounds with Cl transport mod; 3,700 compounds, 15% hits; FluoZin2 fluorescence; stronger effect = higher value;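 active means thallium flux slope above the same plate's solvent-only control mean plus 3 SD; inconclusive means the two replicate wells disagree; inactive means no significant difference from solvent-only control wells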
KCC2 bumet counter – thallium flux persisting under bumetanide in KCC2 cells, confirmation, counter-screen for KCC2 modulator project, cell-based, HEK293 KCC2, FluoZin2, secondary assay 3 | shares compounds with Cl transport mod | AID 1714, 2009 | normalized thallium flux at 10 µM | HEK293-KCC2 + bumetanide/ouabain; stronger effect = higher value | 3,700 compounds, 49% hits;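 active means thallium entry rate above the same plate's blocked-transporter control wells by more than 3 SD; inconclusive means the two repeat wells disagree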;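 further: raw slope of fluorescence over initial fluorescence between 10 and 20 s after thallium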
KCC2 secondary2 – KCC2 modulators without ouabain present, confirmation, cell-based, HEK293 KCC2, thallium flux, FluoZin2, secondary assay 2; shares compounds with Cl transport mod; thallium flux FluoZin2 fluorescence; actives lie on both sides; F/F0 rise rate, 10–20 s post-thallium; normalized thallium flux at 10 µM; 3,700 compounds, 23% hits;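 active means thallium flux slope more than 3 SD above or below the plate's solvent-only control mean, mostly below; inconclusive means the two repeat wells disagreed; inactive means no significant shift from solvent-only controls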;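 further: raw slope with 0.1% DMSO as baseline and bumetanide as block control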
HEK counter1 – thallium flux modulation in parental HEK cells, confirmation, counter-screen for KCC2 modulator project, cell-based, counterscreen 1; shares compounds with Cl transport mod; HEK293 parental cells, thallium flux FluoZin2, ouabain; baseline-ratio fluorescence slope, 10–20 s after thallium; thallium flux rate (normalised fluorescence) at 10 µM; 3,700 compounds, 46% hits; AID 1716, 2009;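 active means thallium flux rate significantly above the same plate's solvent-only control wells, beyond their mean plus 3 SD; inconclusive means the two replicate wells gave conflicting results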
KCC2 ouabain – KCC2 inhibitors and activators, ouabain retest, confirmation, HEK-KCC2 cells; shares compounds with Cl transport mod; HEK293-KCC2, thallium flux FluoZin2 fluorescence; bidirectional: low = inhibitor, high = activator; raw Tl+ flux slope (below DMSO = inhibition, above = activation) at 10 µM; 3,700 compounds, 48% hits;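 active means thallium flux slope beyond 3 SD from same-plate DMSO control mean in most replicates, usually higher, sometimes lower; inconclusive means repeat tests gave conflicting results; inactive means no significant difference from controls in most replicates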;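 further: slope of initial-normalized fluorescence between seconds 10 and 20 after thallium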
HEK counter2 – native HEK Tl+ uptake effects, second counter-screen – HEK cells, counterscreen 2, counter-screen for KCC2 modulator project, confirmation. HEK293 parental, thallium flux FluoZin-2 fluorescence slope. thallium flux slope at 10 µM. shares compounds with Cl transport mod. 3,700 compounds, 33% hits;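 active means thallium flux slope above the same plate's solvent-control mean plus 3 SD in both duplicate wells; inconclusive means duplicate wells that disagreed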;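 further: run without ouabain in cells lacking the KCC2 cotransporter; slope of fluorescence scaled to its starting value between 10 and 20 s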
The depositor's hits bear a star; ? = inconclusive; · = no result shown. Sampled rows, rich in hits. Any-hit rate of the full collection: about 3.7%.

SMILES	Cl transport mod	DTT redox prof	bCat nuc transl	ROMK primary	MT stabilizer	KCC2 sec1	KCC2 bumet counter	KCC2 secondary2	HEK counter1	KCC2 ouabain	HEK counter2
C/C(CC(=O)N1CCN(C=O)CC1)=N\NC(=O)c1cc2ccccc2cc1O	0.02	1	2	0.026	3	·	·	·	·	·	·
Fc1ccc(NCc2nnc(SCc3ccccc3)o2)cc1	-3	0	-1	-0.43	2	·	·	·	·	·	·
O=C(Nn1c(O)c(C=C2N=c3ccccc3=N2)sc1=S)c1ccccc1Cl	-4.4*	-1	1	·	4	0.017	0.0048	0.02*	0.0077	0.014	0.012
O=C(Nc1nc2ccc(F)cc2s1)c1ccccn1	60*	-1	1	0.87	3	0.0061	0.096*	0.061*	0.056*	0.076*	0.052*
Nc1cnc(Nc2ccc(Br)cc2)nc1N	-1	·	0	·	·	·	·	·	·	·	·
CCOC(=O)C1=NOC(COc2ccccc2C=O)C1 (configuration not stated)	·	10	1	0.0018	2	·	·	·	·	·	·
CN(Cc1ccccc1)c1ccc(S(=O)(=O)N2CCC(C(=O)O)CC2)cc1[N+](=O)[O-]	0.068	-2	-2	0.054	2	·	·	·	·	·	·
Cc1noc(/C=C/N(C)C)c1S(=O)(=O)N(C)CC(=O)NC1CCCCC1	-7.1*	2	-2	·	2	0.01	0.0072	0.03	?	?	0.01
CCOc1ccc(NC(=S)NC(=O)c2c(Cl)cnn2CC)c([N+](=O)[O-])c1	19*	0	-3	0.34	3	0.018*	0.056*	0.034	0.029*	0.044*	0.014*
CC1=C(C(=O)OCCOc2ccccc2)C(c2ccsc2)NC(=O)N1C (configuration not stated)	-6.6*	-1	8	-1.3	3	0.0084	0.006	0.03*	0.0038	0.016*	0.011
C=CCn1c(-c2cc3cccc(OC)c3o2)n[nH]c1=S	3.7*	-2	-2	-0.4	4	0.0051	0.014*	0.032	0.013*	?	0.016*
S=c1[nH]nc(-c2ccc(Br)cc2)n1Cc1ccco1	·	-5	-5	-0.36	4	0.0065	0.016*	0.029	0.015*	?	0.014*
Cc1c(NC(=S)N/N=C\c2ccccc2O)c(=O)n(-c2ccccc2)n1C	-0.97	0	1	0.44	11	·	·	·	·	·	·
COc1ccc(C(=O)NC(=S)NCc2ccco2)cc1	6.8*	·	1	0.3	·	0.011	0.015*	0.032	?	?	0.012
O=C(NC(=S)Nc1c(Cl)ccc2nsnc12)c1ccco1	19*	0	-1	·	2	0.021*	0.067*	0.037	0.025*	0.045*	0.015*
Cc1ccc(/C=N/n2c(-c3cccnc3)n[nH]c2=S)o1	1.6	·	-1	·	·	·	·	·	·	·	·
Cn1c(C(=O)OC(C(=O)NC2CCCCC2)c2ccncc2)cc2sccc21 (configuration not stated)	-2.5	1	2	·	2	·	·	·	·	·	·
COc1ccc(OCC2CCCN(Cc3nc(CC4CC4)no3)C2)cc1 (configuration not stated)	0.3	2	0	-0.63	·	·	·	·	·	·	·
Cc1nn(C(C)C(=O)N2CCOCC2)c(C)c1[N+](=O)[O-] (configuration not stated)	0.33	0	0	·	5	·	·	·	·	·	·
O=S(=O)(CCCc1ccccc1)c1ncn[nH]1	4.7*	0	0	·	3	0.007	0.0044	0.031	0.0065	0.017	0.0093
Cc1cc(C)n2nc(CC(=O)NCc3ccc(F)cc3)nc2n1	-0.41	0	-2	0.087	3	·	·	·	·	·	·
O=C(Nc1cccc(Cl)c1)N(Cc1nc2ccccc2c(=O)[nH]1)Cc1cccs1	0.61	0	-1	0.61	5	·	·	·	·	·	·
Cn1cc(SCC(=O)N2CCN(c3ccccc3)CC2)c2ccccc21	-5.2*	0	·	·	5	0.0063	0.005	0.023*	0.0069	0.014*	0.0095
COc1cccc(C2=NN(C(=O)c3ccccc3)C(O)(C(F)(F)F)C2)c1 (configuration not stated)	3.2*	0	0	0.43	2	0.011	0.018*	0.033	0.012*	?	?
C(=N\Nc1nc2ccccc2[nH]1)/c1ccccc1	-0.15	-1	0	-0.37	·	·	·	·	·	·	·
SMILES	Cl transport mod	DTT redox prof	bCat nuc transl	ROMK primary	MT stabilizer	KCC2 sec1	KCC2 bumet counter	KCC2 secondary2	HEK counter1	KCC2 ouabain	HEK counter2
O=C(O)c1cccnc1SCC(=O)N1CCCc2ccccc21	0.07	·	-1	2.4	·	·	·	·	·	·	·
CCCCn1c(SCC(=O)Nc2ccc3c(c2)CCC3)nc2ccccc2c1=O	9*	1	·	·	8	0.0061	0.014*	0.036	0.017*	?	0.02*
S=c1[nH]nc(-c2cccnc2)n1/N=C/c1ccc(Br)s1	23*	0	-1	0.11	3	0.011	0.055*	0.033	0.011*	0.028	0.012*
COC(=O)n1c(=S)oc2cc(Cl)ccc21	3*	0	·	·	4	0.018*	0.023*	0.035	0.015*	0.029*	0.012
CCOc1ccc(/C=N/OCC(=O)Nc2ccc(OCc3ccccc3)cc2)cc1OC	1.1	2	-2	-0.71	2	·	·	·	·	·	·
Cc1ccc(-n2nc(C)c(NS(=O)(=O)c3ccccc3)c2C)cc1C	·	0	-1	·	1	·	·	·	·	·	·
